From ChEMBL document CHEMBL3616442, “Unconventional Knoevenagel-type indoles: Synthesis and cell-based studies for the identification of pro-apoptotic agents” (Eur J Med Chem, 2015) come the findings set out here.

One assay concerns HL-60. Kind of assay: Induction of cell cycle arrest in human HL60 cells assessed as accumulation at G2/M phase after 18 hrs by propidium iodide staining based flow cytometric analysis. The assay is classed as functional. The procedure, abridged: (§1)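 Propidium iodide/RNase A flow cytometry of ethanol-fixed cells, 10,000 gated events at 488 nm; G2/M fraction measured after 18 h treatment (HL-60, MCF-7) or 24 h (K562); mean ± S.E.M. of three independent experiments.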

The next assay has as its system MCF7. Briefly: Induction of cell cycle arrest in human MCF7 cells assessed as accumulation at G2/M phase after 18 hrs by propidium iodide staining based flow cytometric analysis. The assay is classed as functional. In outline: as §1
On the technique in general: Flow cytometry measures light scatter and fluorescence of single cells or particles in a stream.

For `COc1ccc(-c2[nH]c3ccccc3c2/C=C(\C#N)S(=O)(=O)c2ccccc2)cc1`, the results for the Activity in the assay on HL-60 and in the assay on MCF7 were 47.3% and 40.4%, respectively.
